Assay results published in ChEMBL document CHEMBL3734668, “Evaluation of small molecule SecA inhibitors against methicillin-resistant Staphylococcus aureus” (Bioorg Med Chem, 2015).
Converted amounts (≈) assume the structure as drawn. Blank lines part the entries; values can stand above or below the compound they belong to. The source made the active and inactive calls. The calls are words filed in the database; no cut-off is given here.

What was measured:
Staphylococcus aureus [1] = test: Bacteriostatic activity against Staphylococcus aureus Mu50 after 24 hrs; assay type: functional; conditions: Mu50, 24 h
Procedure, shortened: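 Broth microdilution per CLSI guidelines in LB. Inhibitor added to dilute early-log culture (OD600 ≈ 0.05), 37 °C, 250 rpm, 24 hrs. Run in triplicate in three separate experiments. MIC read as the lowest concentration with no growth.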

[2] = target: T1, Protein translocase subunit SecA 1 (Staphylococcus aureus (strain NCTC 8325)) (UniProt O06446); test: Binding affinity to SecA1 in Staphylococcus aureus ATCC 6538 whole cell lysate incubated for 1 hr by Streptavidin-based pull down assay
T1 sequence (whole entry): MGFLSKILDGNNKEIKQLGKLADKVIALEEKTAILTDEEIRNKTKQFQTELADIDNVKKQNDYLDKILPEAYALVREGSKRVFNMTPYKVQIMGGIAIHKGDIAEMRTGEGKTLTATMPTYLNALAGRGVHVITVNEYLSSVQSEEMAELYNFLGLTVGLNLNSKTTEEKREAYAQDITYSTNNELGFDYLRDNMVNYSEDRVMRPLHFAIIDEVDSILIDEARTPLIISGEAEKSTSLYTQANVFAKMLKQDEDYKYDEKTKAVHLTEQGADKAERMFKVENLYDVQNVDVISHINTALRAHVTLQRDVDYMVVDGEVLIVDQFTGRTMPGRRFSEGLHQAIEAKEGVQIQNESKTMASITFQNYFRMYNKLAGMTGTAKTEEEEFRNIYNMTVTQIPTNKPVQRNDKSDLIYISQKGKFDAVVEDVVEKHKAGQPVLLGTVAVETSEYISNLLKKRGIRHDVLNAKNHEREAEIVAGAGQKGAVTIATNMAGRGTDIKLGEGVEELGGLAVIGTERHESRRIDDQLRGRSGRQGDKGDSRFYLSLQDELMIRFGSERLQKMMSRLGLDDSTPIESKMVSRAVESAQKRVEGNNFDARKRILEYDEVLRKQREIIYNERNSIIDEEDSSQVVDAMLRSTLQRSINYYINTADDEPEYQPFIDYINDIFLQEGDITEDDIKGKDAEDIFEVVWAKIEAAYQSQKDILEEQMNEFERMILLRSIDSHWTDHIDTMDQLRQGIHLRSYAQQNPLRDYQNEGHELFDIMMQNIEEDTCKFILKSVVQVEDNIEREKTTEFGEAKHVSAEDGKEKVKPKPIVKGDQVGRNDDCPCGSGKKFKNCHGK
Procedure, shortened: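 Lysate precleared on streptavidin magnetic beads (4 °C, 1 hr), then rolled ±400 μM biotinylated probe at 4 °C, 1 hr. Beads washed three times, boiled in SDS buffer; SaSecA1 detected by Western blot using cross-reacting EcSecA antibody.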

[3] = Inhibition of Escherichia coli SecA N68 mutant ATPase activity
Staphylococcus aureus [4] = test: Bacteriostatic activity against Staphylococcus aureus N315 after 24 hrs; assay type: functional; conditions: N315, 24 h
Procedure, shortened: (§1)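 Broth microdilution MIC per CLSI guidance in LB, 37 °C, shaking 250 rpm, 24 hr; run in triplicate in three separate experiments. MIC taken as lowest inhibitor concentration with no growth. Compounds from DMSO stocks; untreated controls carry equal DMSO.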

Staphylococcus aureus [5] = test: Bacteriostatic activity against MepA deficient Staphylococcus aureus K2908; assay type: functional; procedure, shortened: as §1
Staphylococcus aureus [6] = test: Bacteriostatic activity against NorA deficient Staphylococcus aureus K1758; assay type: functional; procedure, shortened: as §1
Staphylococcus aureus [7] = test: Bacteriostatic activity against Staphylococcus aureus Mu3 after 24 hrs; assay type: functional; conditions: Mu3, 24 h; procedure, shortened: as §1
Staphylococcus aureus [8] = test: Bacteriostatic activity against Staphylococcus aureus Newman after 24 hrs; assay type: functional; procedure, shortened: as §1
Staphylococcus aureus [9] = test: Bacteriostatic activity against Staphylococcus aureus K2068 overexpressing MepA; assay type: functional; procedure, shortened: as §1
[10] = target: T2, Protein translocase subunit SecA 2 (Staphylococcus aureus (strain NCTC 8325), UniProt Q2FUW6); test: Inhibition of Staphylococcus aureus ATCC 35556 SecA2 expressed in Escherichia coli BL21-gammaDE3 assessed as reduction in intrinsic ATPase activity incubated for 3 hrs measured by malachite green colorimetric method
T2 sequence (Q2FUW6 whole entry): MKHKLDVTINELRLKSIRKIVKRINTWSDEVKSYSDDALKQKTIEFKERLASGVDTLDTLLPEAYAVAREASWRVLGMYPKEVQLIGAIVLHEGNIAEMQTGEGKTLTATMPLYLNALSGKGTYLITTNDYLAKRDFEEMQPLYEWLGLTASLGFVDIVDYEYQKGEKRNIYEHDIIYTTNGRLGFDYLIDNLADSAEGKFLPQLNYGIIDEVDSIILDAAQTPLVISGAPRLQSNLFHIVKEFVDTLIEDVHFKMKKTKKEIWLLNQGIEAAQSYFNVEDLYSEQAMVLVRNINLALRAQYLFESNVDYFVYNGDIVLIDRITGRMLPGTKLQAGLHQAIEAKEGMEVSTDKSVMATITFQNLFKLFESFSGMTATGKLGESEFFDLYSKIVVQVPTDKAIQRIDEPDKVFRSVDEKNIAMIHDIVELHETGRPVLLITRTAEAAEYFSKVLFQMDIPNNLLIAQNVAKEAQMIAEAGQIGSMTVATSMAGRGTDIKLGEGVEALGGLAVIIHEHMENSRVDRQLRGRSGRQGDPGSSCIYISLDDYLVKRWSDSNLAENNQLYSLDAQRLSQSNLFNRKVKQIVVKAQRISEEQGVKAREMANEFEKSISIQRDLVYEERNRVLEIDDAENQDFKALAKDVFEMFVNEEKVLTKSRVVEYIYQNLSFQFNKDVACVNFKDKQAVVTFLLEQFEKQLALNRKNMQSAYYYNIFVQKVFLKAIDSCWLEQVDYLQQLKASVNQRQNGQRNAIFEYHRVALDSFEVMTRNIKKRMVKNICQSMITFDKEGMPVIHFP

Staphylococcus aureus [11] = test: Bacteriostatic activity against Staphylococcus aureus K2361 overexpressing NorA; assay type: functional; procedure, shortened: as §1
Staphylococcus aureus [12] = test: Bacteriostatic activity against wild type Staphylococcus aureus 8325-4; assay type: functional; procedure, shortened: as §1
[13] = target: T3, Protein translocase subunit SecA 1 (Staphylococcus aureus (strain NCTC 8325), UniProt O06446); test: Inhibition of Staphylococcus aureus ATCC 35556 SecA1 liposomal ion channel activity in Xenopus laevis oocytes incubated for 3 hrs measured by recording ion current for 1 min; assay type: cell-based
T3 sequence (O06446 whole entry): T1 sequence (whole entry)
Procedure, shortened: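 Xenopus laevis oocytes injected at animal pole with 50 nl containing 120 ng liposomes, 120 ng SaSecA1, 14 ng proOmpA, 2 mM ATP, 1 mM Mg(OAc)2 plus varying inhibitor. Incubated 3 hr at 23 °C, then ion current recorded continuously 1 min.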

Staphylococcus aureus [14] = test: Bacteriostatic activity against Staphylococcus aureus ATCC 6538 after 24 hrs; assay type: functional; conditions: ATCC 6538, 24 h
[15] = target: T3, Protein translocase subunit SecA 1; test: Inhibition of Staphylococcus aureus ATCC 35556 SecA1 expressed in Escherichia coli BL21-gammaDE3 assessed as reduction in intrinsic ATPase activity incubated for 3 hrs measured by malachite green colorimetric method

SMILES: CN[C@@H](CC(C)C)C(=O)N[C@H]1C(=O)N[C@@H](CC(N)=O)C(=O)N[C@H]2C(=O)N[C@H]3C(=O)N[C@H](C(=O)N[C@@H](C(=O)O)c4cc(O)cc(O)c4-c4cc3ccc4O)[C@H](O)c3ccc(c(Cl)c3)Oc3cc2cc(c3O[C@H]2O[C@@H](CO)[C@H](O)[C@@H](O)[C@@H]2O[C@@H]2C[C@@](C)(N)[C@@H](O)[C@@H](C)O2)Oc2ccc(cc2Cl)[C@H]1O
- MIC (Staphylococcus aureus [1]): 8 µg/mL (≈ 5.52 µM)

SMILES: CC1(C)S[C@@H]2[C@H](NC(=O)[C@H](N)c3ccccc3)C(=O)N2[C@H]1C(=O)O [AMPICILLIN]
- MIC (Staphylococcus aureus [1]): 1000 µg/mL (≈ 2860 µM)

SMILES: O=C(CCCC[C@@H]1SC[C@@H]2NC(=O)N[C@@H]21)NCCCCCCC1c2ccc(O)cc2Oc2cc(O)ccc21
- Activity [2]: Active
- IC50 [3]: 90 µM

SMILES: O=C([O-])c1c(Cl)c(Cl)c(Cl)c(Cl)c1-c1c2cc(I)c(=O)c(I)c-2oc2c(I)c([O-])c(I)cc12.[Na+].[Na+] [ROSE BENGAL SODIUM]
- MIC (Staphylococcus aureus [4]): 21 µg/mL
- MIC (Staphylococcus aureus [5]): 11 µg/mL
- MIC (Staphylococcus aureus [6]): 22 µg/mL
- MIC (Staphylococcus aureus [7]): 59 µg/mL
- MIC (Staphylococcus aureus [8]): 51 µg/mL
- MIC (Staphylococcus aureus [9]): 15 µg/mL
- IC50 [10]: 2 µM
- MIC (Staphylococcus aureus [11]): 35 µg/mL
- MIC (Staphylococcus aureus [12]): 13 µg/mL

SMILES: Oc1ccc2c(c1)Oc1cc(O)ccc1C2C1CCCC1
- MIC (Staphylococcus aureus [4]): 14 µg/mL (≈ 49.6 µM)
- MIC (Staphylococcus aureus [1]): 14 µg/mL (≈ 49.6 µM)
- IC50 [13]: 2 µM
- MIC (Staphylococcus aureus [14]): 11 µg/mL (≈ 39 µM)
- MIC (Staphylococcus aureus [7]): 14 µg/mL (≈ 49.6 µM)
- MIC (Staphylococcus aureus [8]): 7 µg/mL (≈ 24.8 µM)
- IC50 [15]: 35 µM
- IC50 [10]: 30 µM

SMILES: CCn1cc(C(=O)O)c(=O)c2cc(F)c(N3CCNCC3)cc21 [NORFLOXACIN]
- MIC (Staphylococcus aureus [1]): 250 µg/mL (≈ 783 µM)

Now from value to compound:

- MIC (Staphylococcus aureus [1]): 1000 µg/mL (≈ 2060 µM)
SMILES: NC[C@H]1O[C@H](O[C@H]2[C@H](O)[C@@H](O[C@H]3O[C@H](CO)[C@@H](O)[C@H](N)[C@H]3O)[C@H](N)C[C@@H]2N)[C@H](O)[C@@H](O)[C@@H]1O [KANAMYCIN]

- MIC (Staphylococcus aureus [1]): > 1000 µg/mL
SMILES: CO[C@H]1/C=C/O[C@@]2(C)Oc3c(C)c(O)c4c(O)c(c(/C=N/N5CCN(C)CC5)c(O)c4c3C2=O)NC(=O)/C(C)=C\C=C\[C@H](C)[C@H](O)[C@@H](C)[C@@H](O)[C@@H](C)[C@H](OC(C)=O)[C@@H]1C [RIFAMPIN]

- MIC (Staphylococcus aureus [1]): > 1250 µg/mL
SMILES: CC[C@H]1OC(=O)[C@H](C)[C@@H](O[C@H]2C[C@@](C)(OC)[C@@H](O)[C@H](C)O2)[C@H](C)[C@@H](O[C@@H]2O[C@H](C)C[C@H](N(C)C)[C@H]2O)[C@](C)(O)C[C@@H](C)C(=O)[C@H](C)[C@@H](O)[C@]1(C)O [ERYTHROMYCIN]

- MIC (Staphylococcus aureus [1]): 63 µg/mL (≈ 142 µM)
SMILES: CN(C)[C@@H]1C(O)=C(C(N)=O)C(=O)[C@@]2(O)C(O)=C3C(=O)c4c(O)cccc4[C@@](C)(O)[C@H]3C[C@@H]12 [TETRACYCLINE]
